Results on 1 compound are retold here after ChEMBL document CHEMBL4261600 (Eur J Med Chem, 2018).

Activity calls are given as the source filed them.

In data set [1] the target is Bone morphogenetic protein receptor type-1A (Homo sapiens) (UniProt P36894). Put plainly: Binding affinity to wild-type human partial length BMPR1A (Q214 to I532 residues) expressed in bacterial expression system assessed as remaining unbound target protein level at 1000 nM by Kinomescan method relative to control. In a few lines: (§1)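 Profiled in a KINOMEscan binding panel with the inhibitor at a single concentration of 1 μM. Binding to each kinase was read out as percent of control, relative to a DMSO control. Strong binders were defined as those with a percent control value below 1.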

Data set [2] deals with Ephrin type-A receptor 5 (Homo sapiens) (UniProt P54756). Put plainly: Binding affinity to wild-type human partial length EPHA5 (T627 to V930 residues) expressed in bacterial expression system assessed as remaining unbound target protein level at 1000 nM by Kinomescan method relative to control.
Data set [3] has as its target Interleukin-1 receptor-associated kinase 4 (Homo sapiens) (UniProt Q9NWZ3). Put plainly: Binding affinity to wild-type human partial length IRAK4 (M1 to S460 residues) expressed in mammalian expression system assessed as remaining unbound target protein level at 1000 nM by Kinomescan method relative to control. In a few lines: (§2)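 KINOMEscan binding panel of 468 kinases/mutants. Inhibitor was tested at a single concentration of 1 μM. Binding is reported as percent of control, defined relative to a DMSO control.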

In data set [4] the test system is MV4-11. The data set is described as follows: Antitumor activity against human MV4-11 cells xenografted in nu/nu mouse assessed as tumor growth inhibition at 10 mg/kg, po administered via gavage for 21 days measured on day 21 post last dose. Type of data set: functional, organism-based. In a few lines: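 Female nu/nu mice, five weeks old, implanted subcutaneously in the right flank with 5 million MV4-11 cells in PBS/Matrigel 1:1. Daily oral gavage in 0.5% methylcellulose/0.4% Tween80 started at tumor volume 200–400 mm³, 10, 20 or 30 mg/kg/day or vehicle, 5 mice per group. Tumor volume (W²×L)/2 and body weight measured daily; mean ± SEM.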
(In general: In xenograft studies the graft and the host belong to different species.)

A short description of data set [5]: Antiproliferative activity against human MEC2 cells after 72 hrs by Celltiter-Glo assay. The following applies: MEC2, 72 h. The data set is classed as functional. In a few lines: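 Cells seeded at 3000/well in 96-well plates, exposed to serially diluted compound for 72 h at 37 °C, 5% CO2. Viability read by CellTiter-Glo luminescence and normalized to DMSO control. GI50 derived from curve fit, mean of three independent measurements. Culture media: DMEM/10% FBS for adherent lines; IMDM for MV4-11 and MEC-1/2; RPMI 1640 for suspension lines and CHL.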
A general note: Cellular ATP, detected with luciferase, serves as a proxy for viable cell number.

The target in data set [6] is Serine/threonine-protein kinase 35 (Homo sapiens) (UniProt Q8TDR2). Put plainly: Binding affinity to wild-type human partial length STK35 (G182 to A534 residues) expressed in bacterial expression system assessed as remaining unbound target protein level at 1000 nM by Kinomescan method relative to control.
Data set [7] addresses Serine/threonine-protein kinase MRCK beta (Homo sapiens) (UniProt Q9Y5S2). Put plainly: Binding affinity to wild-type human partial length MRCKB (L56 to S417 residues) expressed in bacterial expression system assessed as remaining unbound target protein level at 1000 nM by Kinomescan method relative to control.
For data set [8], the system named is Epidermal growth factor receptor (Homo sapiens), P00533 [L861Q]. Put plainly: Binding affinity to human partial length EGFR L861Q mutant (R669 to V1011 residues) expressed in bacterial expression system assessed as remaining unbound target protein level at 1000 nM by Kinomescan method relative to control. The method in brief: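 KINOMEscan competition-binding profiling across the panel of 468 kinases and mutants, with inhibitor tested at 1 μM. Binding is expressed as percent of control, with DMSO as the reference control.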

Data set [9] addresses Serine/threonine-protein kinase PAK 3 (Homo sapiens) (UniProt O75914). Put plainly: Binding affinity to wild-type human full length PAK3 (M1 to R544 residues) expressed in bacterial expression system assessed as remaining unbound target protein level at 1000 nM by Kinomescan method relative to control. In a few lines: as §1
Data set [10] deals with Mitogen-activated protein kinase kinase kinase 20 (Homo sapiens) (UniProt Q9NYL2). The data set is described as follows: Binding affinity to wild-type human partial length ZAK (M1 to L331 residues) expressed in bacterial expression system assessed as remaining unbound target protein level at 1000 nM by Kinomescan method relative to control.
Mitogen-activated protein kinase kinase kinase 20 (Homo sapiens), sequence (Q9NYL2 2-800 limits assumed): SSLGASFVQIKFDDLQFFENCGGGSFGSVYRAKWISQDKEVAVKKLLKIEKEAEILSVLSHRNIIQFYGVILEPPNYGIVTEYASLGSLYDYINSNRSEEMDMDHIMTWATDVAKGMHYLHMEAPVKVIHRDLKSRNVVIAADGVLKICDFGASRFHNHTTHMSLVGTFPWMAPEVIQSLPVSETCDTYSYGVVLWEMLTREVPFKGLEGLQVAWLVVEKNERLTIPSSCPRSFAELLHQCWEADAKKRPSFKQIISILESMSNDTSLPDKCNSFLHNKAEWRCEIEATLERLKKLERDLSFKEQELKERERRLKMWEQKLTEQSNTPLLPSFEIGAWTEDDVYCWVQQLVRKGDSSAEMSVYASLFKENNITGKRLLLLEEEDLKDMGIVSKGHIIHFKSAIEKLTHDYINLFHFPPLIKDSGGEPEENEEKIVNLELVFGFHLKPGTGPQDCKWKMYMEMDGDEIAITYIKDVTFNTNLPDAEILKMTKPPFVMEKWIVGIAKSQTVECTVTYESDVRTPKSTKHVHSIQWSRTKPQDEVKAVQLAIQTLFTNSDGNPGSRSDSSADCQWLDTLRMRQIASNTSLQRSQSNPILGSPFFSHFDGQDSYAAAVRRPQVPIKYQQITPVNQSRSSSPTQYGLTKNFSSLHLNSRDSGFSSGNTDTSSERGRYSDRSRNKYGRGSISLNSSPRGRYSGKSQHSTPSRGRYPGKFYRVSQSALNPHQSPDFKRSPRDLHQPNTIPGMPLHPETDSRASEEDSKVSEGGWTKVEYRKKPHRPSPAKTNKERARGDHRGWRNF
Data set [11] deals with Serine/threonine-protein kinase BRSK2 (Homo sapiens) (UniProt Q8IWQ3). The data set is described as follows: Binding affinity to wild-type human full length BRSK2 (M1 to L674 residues) expressed in bacterial expression system assessed as remaining unbound target protein level at 1000 nM by Kinomescan method relative to control. The method in brief:
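Single-point competition binding screen across a panel of 468 kinases and mutants, with the inhibitor at 1 μM. Binding is read out as percent of a DMSO control, and targets below 1 percent control were classed as strong binders.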

In data set [12] the target is Tyrosine-protein kinase JAK1 (Homo sapiens) (UniProt P23458). Put plainly: Binding affinity to wild-type human partial length JAK1 JH2 pseudokinase domain (R537 to D855 residues) expressed in mammalian expression system assessed as remaining unbound target protein level at 1000 nM by Kinomescan method relative to control. The method in brief:
as §2

Data set [13] has as its target Dual specificity mitogen-activated protein kinase kinase 4 (Homo sapiens) (UniProt P45985). The data set is described as follows: Binding affinity to wild-type human partial length MEK4 (S84 to D399 residues) expressed in mammalian expression system assessed as remaining unbound target protein level at 1000 nM by Kinomescan method relative to control. In a few lines: as §2

Data set [14] has as its target Serine/threonine-protein kinase PAK 4 (Homo sapiens) (UniProt O96013). The data set is described as follows: Binding affinity to wild-type human partial length PAK4 (Q144 to R438 residues) expressed in bacterial expression system assessed as remaining unbound target protein level at 1000 nM by Kinomescan method relative to control. The method in brief: as §2
Data set [15] concerns the target NT-3 growth factor receptor (Homo sapiens) (UniProt Q16288). The data set is described as follows: Binding affinity to wild-type human partial length TRKC (Q531 to G825 residues) expressed in mammalian expression system assessed as remaining unbound target protein level at 1000 nM by Kinomescan method relative to control.
In data set [16] the target is Serine/threonine-protein kinase Sgk3 (Homo sapiens) (UniProt Q96BR1). The data set is described as follows: Binding affinity to wild-type human partial length SGK3 (M119 to L496 residues) expressed in mammalian expression system assessed as remaining unbound target protein level at 1000 nM by Kinomescan method relative to control.
For data set [17], the target named is Casein kinase I isoform alpha (Homo sapiens) (UniProt P48729). Put plainly: Binding affinity to wild-type human partial length CSNK1A1 (M1 to L450 residues) expressed in mammalian expression system assessed as remaining unbound target protein level at 1000 nM by Kinomescan method relative to control. The method in brief:
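KINOMEscan competition binding profile across a panel of 468 kinases and mutants, with the inhibitor tested at a single concentration of 1 μM. Binding is reported as percent of control, meaning signal relative to a DMSO control.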

Data set [18] has as its target High affinity nerve growth factor receptor (Homo sapiens) (UniProt P04629). Put plainly: Binding affinity to wild-type human partial length TRKA (G475 to G790 residues) expressed in mammalian expression system assessed as remaining unbound target protein level at 1000 nM by Kinomescan method relative to control.
The nature of data set [19]: Tmax in beagle dog at 10 mg/kg, po by LC-MS/MS analysis. The data set is classed as ADME, organism-based, Canis lupus familiaris. The following applies: in vivo.

NT-3 growth factor receptor (Homo sapiens), sequence (Q16288 32-839 limits assumed): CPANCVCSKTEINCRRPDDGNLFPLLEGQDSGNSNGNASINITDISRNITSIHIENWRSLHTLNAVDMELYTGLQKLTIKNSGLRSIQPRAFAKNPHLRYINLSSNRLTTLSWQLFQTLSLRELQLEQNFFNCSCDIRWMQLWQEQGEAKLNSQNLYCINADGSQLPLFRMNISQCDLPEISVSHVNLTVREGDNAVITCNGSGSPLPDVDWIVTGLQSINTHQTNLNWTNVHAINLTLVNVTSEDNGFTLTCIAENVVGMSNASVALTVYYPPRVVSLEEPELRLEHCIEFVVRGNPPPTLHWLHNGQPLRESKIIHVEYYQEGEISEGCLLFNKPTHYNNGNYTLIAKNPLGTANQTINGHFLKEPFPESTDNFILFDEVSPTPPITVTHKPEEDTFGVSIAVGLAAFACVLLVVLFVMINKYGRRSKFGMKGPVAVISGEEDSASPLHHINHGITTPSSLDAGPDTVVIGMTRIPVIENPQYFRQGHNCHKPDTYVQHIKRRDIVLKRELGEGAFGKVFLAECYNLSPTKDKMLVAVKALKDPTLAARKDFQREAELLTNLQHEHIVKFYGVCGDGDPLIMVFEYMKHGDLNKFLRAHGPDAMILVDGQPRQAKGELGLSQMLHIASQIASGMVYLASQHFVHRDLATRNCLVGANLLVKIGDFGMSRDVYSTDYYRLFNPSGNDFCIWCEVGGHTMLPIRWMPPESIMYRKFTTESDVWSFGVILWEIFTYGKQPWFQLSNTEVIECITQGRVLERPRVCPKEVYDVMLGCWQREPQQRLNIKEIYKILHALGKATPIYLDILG
Serine/threonine-protein kinase PAK 4 (Homo sapiens), sequence (O96013 whole entry, looked up, the tested form may be a part): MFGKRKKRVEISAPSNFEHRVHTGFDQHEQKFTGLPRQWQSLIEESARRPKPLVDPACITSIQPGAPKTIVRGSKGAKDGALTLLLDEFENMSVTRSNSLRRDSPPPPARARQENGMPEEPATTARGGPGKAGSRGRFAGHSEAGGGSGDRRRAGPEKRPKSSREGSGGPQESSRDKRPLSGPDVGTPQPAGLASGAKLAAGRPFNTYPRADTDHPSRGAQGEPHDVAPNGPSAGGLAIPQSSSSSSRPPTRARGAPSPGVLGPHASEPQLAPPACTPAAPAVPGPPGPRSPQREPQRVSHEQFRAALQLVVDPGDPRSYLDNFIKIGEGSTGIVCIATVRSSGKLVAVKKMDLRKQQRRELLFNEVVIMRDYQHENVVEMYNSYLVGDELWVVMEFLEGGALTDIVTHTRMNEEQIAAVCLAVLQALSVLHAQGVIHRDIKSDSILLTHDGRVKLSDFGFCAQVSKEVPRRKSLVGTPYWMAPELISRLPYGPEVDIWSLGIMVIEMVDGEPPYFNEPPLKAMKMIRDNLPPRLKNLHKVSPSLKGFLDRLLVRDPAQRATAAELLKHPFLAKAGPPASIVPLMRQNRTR
Interleukin-1 receptor-associated kinase 4 (Homo sapiens), sequence (Q9NWZ3 whole entry, the tested form may be a part): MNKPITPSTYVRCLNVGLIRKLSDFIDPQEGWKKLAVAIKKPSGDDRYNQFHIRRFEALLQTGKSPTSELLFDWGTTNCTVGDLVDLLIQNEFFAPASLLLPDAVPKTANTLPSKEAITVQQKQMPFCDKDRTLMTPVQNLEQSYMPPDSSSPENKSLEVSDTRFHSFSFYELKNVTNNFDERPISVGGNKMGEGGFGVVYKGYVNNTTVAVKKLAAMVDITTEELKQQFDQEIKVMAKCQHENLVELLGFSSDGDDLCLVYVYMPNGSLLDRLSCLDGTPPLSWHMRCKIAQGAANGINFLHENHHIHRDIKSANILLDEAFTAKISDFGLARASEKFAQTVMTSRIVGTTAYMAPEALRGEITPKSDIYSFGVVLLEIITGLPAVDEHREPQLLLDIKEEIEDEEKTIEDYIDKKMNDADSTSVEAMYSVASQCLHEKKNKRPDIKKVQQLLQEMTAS
Casein kinase I isoform alpha (Homo sapiens), sequence (P48729 2-337 limits assumed): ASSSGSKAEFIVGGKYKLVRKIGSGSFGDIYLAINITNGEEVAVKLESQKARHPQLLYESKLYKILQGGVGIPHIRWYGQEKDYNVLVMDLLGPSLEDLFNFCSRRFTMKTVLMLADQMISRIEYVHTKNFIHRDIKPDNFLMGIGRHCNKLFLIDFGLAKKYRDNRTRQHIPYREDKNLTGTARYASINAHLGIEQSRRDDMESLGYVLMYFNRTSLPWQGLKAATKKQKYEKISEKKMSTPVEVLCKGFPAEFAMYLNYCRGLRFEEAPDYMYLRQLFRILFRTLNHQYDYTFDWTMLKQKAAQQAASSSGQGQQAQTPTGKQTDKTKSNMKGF
High affinity nerve growth factor receptor (Homo sapiens), sequence (P04629 33-796 limits assumed): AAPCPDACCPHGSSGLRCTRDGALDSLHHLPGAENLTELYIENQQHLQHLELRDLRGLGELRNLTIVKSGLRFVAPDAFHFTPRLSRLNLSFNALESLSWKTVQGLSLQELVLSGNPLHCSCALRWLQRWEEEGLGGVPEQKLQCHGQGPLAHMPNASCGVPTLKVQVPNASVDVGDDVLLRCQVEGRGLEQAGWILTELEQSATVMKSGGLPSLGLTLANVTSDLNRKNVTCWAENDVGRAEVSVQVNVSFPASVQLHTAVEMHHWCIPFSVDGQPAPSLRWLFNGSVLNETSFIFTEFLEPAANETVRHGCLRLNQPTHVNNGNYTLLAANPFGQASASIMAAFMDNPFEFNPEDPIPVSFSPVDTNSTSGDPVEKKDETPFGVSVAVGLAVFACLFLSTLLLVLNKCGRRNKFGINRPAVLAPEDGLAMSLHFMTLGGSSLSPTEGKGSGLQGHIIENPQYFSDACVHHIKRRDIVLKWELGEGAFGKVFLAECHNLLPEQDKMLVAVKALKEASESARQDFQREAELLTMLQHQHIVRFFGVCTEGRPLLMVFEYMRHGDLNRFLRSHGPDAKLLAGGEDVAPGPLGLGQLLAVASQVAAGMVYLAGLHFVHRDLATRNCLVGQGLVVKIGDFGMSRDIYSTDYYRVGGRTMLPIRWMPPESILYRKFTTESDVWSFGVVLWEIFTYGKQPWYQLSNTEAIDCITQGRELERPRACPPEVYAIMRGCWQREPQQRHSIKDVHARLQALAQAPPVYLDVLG
Serine/threonine-protein kinase BRSK2 (Homo sapiens), sequence (Q8IWQ3 whole entry, the tested form may be a part): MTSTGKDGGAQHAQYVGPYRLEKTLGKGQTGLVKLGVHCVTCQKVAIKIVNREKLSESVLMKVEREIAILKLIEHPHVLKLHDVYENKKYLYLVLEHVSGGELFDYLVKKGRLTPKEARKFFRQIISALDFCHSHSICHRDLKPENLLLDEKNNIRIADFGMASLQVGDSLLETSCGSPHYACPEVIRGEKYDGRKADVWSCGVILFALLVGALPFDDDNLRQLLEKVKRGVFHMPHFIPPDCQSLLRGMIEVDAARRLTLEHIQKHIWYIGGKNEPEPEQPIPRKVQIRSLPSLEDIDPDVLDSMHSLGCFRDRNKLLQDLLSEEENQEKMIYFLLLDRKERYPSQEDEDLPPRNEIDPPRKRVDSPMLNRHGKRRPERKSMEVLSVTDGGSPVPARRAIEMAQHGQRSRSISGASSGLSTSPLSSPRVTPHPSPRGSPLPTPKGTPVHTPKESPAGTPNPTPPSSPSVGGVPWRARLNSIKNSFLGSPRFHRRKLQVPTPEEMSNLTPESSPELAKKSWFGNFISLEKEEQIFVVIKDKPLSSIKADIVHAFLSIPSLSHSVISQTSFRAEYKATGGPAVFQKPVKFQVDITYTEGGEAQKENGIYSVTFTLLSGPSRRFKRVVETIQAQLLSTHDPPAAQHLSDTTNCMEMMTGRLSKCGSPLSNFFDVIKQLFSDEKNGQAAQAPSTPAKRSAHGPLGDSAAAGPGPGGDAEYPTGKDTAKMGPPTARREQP
Dual specificity mitogen-activated protein kinase kinase 4 (Homo sapiens), sequence (P45985 whole entry, the tested form may be a part): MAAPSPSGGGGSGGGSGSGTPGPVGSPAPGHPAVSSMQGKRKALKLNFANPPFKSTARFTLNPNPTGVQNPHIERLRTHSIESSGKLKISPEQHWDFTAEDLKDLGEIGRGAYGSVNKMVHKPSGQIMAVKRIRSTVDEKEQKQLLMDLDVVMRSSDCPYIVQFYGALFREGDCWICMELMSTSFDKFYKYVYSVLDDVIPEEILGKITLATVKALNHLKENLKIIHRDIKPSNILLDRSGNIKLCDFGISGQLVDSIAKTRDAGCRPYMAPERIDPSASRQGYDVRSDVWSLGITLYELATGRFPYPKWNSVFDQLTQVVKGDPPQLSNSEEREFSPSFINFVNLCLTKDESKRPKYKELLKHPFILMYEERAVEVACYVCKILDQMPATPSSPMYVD

As usually defined, the GI50 is the concentration that inhibits growth by half. A higher GI50 goes with lower sensitivity of the cells. By Tmax is commonly meant the time from dosing to the highest level. On to `COCCN[C@H]1CC[C@H](Nc2cc(-c3csc(NCC4(C#N)CCOCC4)n3)c(Cl)cn2)CC1`, for which the Activity worked out at 98% in data set [1]; 97% in [2]; 81% in data set [3]; 100% in [6]; 100% in data set [7]; 76% in data set [8]. Further, the Activity in [9] is 97%; in data set [10], 96%; in data set [11], 75%; in data set [12] it was 57%; in data set [13] it was 99%; in data set [14] it was 91%. In addition, the Activity turned out to be 89% in data set [15], 100% in data set [16], 99% in data set [17] and 71% in data set [18]. Moreover, in [4], the TGI result was “inactive”. The same compound displayed a GI50 in data set [5] of 37 nM. In [19], the time to peak (Tmax) stood at 1.33 h.
